High-throughput results deposited in PubChem by several laboratories.
VIM-2 inh: blocks Pseudomonas aeruginosa VIM-2 metallo-beta-lactamase | purified VIM-2, nitrocefin hydrolysis, epi-absorbance fluorescence | inhibition, % at 5.6 µM | 0.89% of 290,000 active | AID 1527;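 active = inhibition above the mean of all tested compounds plus 3 SD, cutoff set per screening run, cut at about 7.5% in these data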;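 note: red hydrolysis product quenches plate fluorescence so inhibitors raise well fluorescence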
SUMO HTRF inh: SUMOylation inhibition. P63279. HTRF SUMOylation assay, SAE1/SAE2 + UBC9, in vitro. inhibition, % at 35 µM. 0.36% of 290,000 active; in the data active = inhibition above about 50%, passing the limit was not always enough
Target sequence (P63279 whole entry, looked up): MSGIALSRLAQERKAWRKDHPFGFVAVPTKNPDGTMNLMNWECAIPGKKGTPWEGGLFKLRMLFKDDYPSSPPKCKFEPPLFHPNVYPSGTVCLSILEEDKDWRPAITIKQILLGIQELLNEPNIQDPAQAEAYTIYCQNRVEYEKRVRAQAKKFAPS
FID counter: displaces DNA intercalator in HCV helicase counter-screen | DNA fluorescent intercalator displacement, fluorescence | inhibition, % at 7.9 µM | 0.17% of 290,000 active; in the data active = inhibition above about 37%;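 note: higher means more ethidium bromide displaced from hairpin DNA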
IMP-1 inhibitor: blocks Pseudomonas aeruginosa IMP-1 metallo-beta-lactamase; purified IMP-1, nitrocefin hydrolysis, epi-absorbance fluorescence; inhibition, % at 5.6 µM; 0.45% of 290,000 active;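 active = inhibition above the mean plus 3 SD of all compounds in the same screening run, cut at about 4.5% in these data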
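system = purified recombinant IMP-1 beta-lactamase | amount = 0.2 nM IMP-1, as dispensed | medium = HEPES buffer pH 7.1 with ZnSO4 and Brij 35 | times = 25 °C, 15 min preincubation, 25 min reaction | detection = plate fluorescence quenching by hydrolysis product, ex 480/em 530 nm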
NALP1 inh: NALP1 inhibition; 0.61% of 280,000 active; S. cerevisiae NALP1/ASC/caspase-1 growth, X-gal OD620, 72 h; inhibition, % at 10 µM; in the data active = inhibition mostly above about 24%, no sharp cut-off; inactive = mostly below about 32%
Mot1-301 SUMO: blocks SUMOylation pathway, rescuing yeast Mot1-301 growth; S. cerevisiae Mot1-301 growth rescue, ATP luminescence, 38.5C; percent above DMSO median, 100 means doubled; growth rescue, % at 18.8 µM; AID 2716; 1% of 320,000 active;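 active = every valid replicate shows activation above 250% relative to neutral control wells; inactive = the rest, any valid replicate at or below 250%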
Each line names hits and unclear results; the compound was inactive in the other large screens. Shown are actives, neighbours in structure and some others; about 2.9% of the full set was active somewhere.

CCc1ccc(NC(=O)C2CCC(CNC(=O)[C@@H]3Cc4ccccc4CN3)CC2)cc1 (stereo partly drawn)	NALP1 inh 34
CCCCCC(=O)N(O)C1CC(=O)N(c2ccccc2)C1=O (stereo not drawn)	VIM-2 inh 8.1
COc1ccc(/C=N/n2c(SC)nnc2-c2ccccc2)cc1C	none (no result: Mot1-301 SUMO)
Cc1cccc(C(=O)NC(C(=O)Nc2ccccc2N2CCOCC2)C(C)C)c1 (stereo not drawn)	none
O=C(CS(=O)c1cccc(C(F)(F)F)c1)Nc1ccccc1Cl (stereo not drawn)	none (no result: Mot1-301 SUMO)
C/C(=N\NC(N)=S)C1=CCC2C3CC[C@H]4CC(O)CC[C@]4(C)C3CC[C@]12C (stereo partly drawn)	Mot1-301 SUMO 348.3
COc1ccccc1NC(=O)COC(=O)C1C2CC3OC(=O)C1C3C2 (stereo not drawn)	none
O=C(CSc1nnc(C2CC2)n1Cc1ccccc1)N1CCN(S(=O)(=O)c2ccccc2)CC1	none
O=C(c1ccc(Cl)cc1)c1c[nH]cc1-c1ccccc1	IMP-1 inhibitor 4.5
CCOC(=O)c1cnc2c(C(F)(F)F)cccc2c1N1CCN(C)CC1	none
NNC(=O)c1nc[nH]c1C(=O)Nc1ccccc1	none
CSc1nc2c(cc1C#N)CCC2	none
Cc1cccc(C)c1NC(=O)CN(C)C(=O)Cc1cccc(C(F)(F)F)c1	none
c1ccc(COc2ccc(OCCn3cncn3)cc2)cc1	Mot1-301 SUMO 252.2
C(=C\c1nc(N2CCCC2)c2ccccc2n1)/c1ccccc1	NALP1 inh 63.7
O=C(c1ccccc1)c1ccc(OCC(O)CN2CCN(Cc3ccccc3)CC2)cc1 (stereo not drawn)	none
CCCNC(=O)CCn1cc(-c2ccc(OC)cc2)nc1-c1ccncc1	none
NC(=S)c1cc2cc(Cl)ccc2oc1=O	IMP-1 inhibitor 7.0 (no result: NALP1 inh)
CCN(CC)CC(=O)n1c2c(c3ccccc31)CCCC2	VIM-2 inh 11.9 (no result: Mot1-301 SUMO)
COc1ccc(CCNC(=O)c2cc3c(=O)n4cccc(C)c4nc3s2)cc1OC	VIM-2 inh 10
O=C(c1ccc(Cl)cc1)C(CN1CCCC1)c1ccccc1 (stereo not drawn)	NALP1 inh 42.9
O=C(Nc1nccs1)C1CCCN(S(=O)(=O)c2cccnc2)C1 (stereo not drawn)	IMP-1 inhibitor 4.8
CC(=O)NC/C(C)=N\Nc1ccc([N+](=O)[O-])cc1	Mot1-301 SUMO 279.2
CCN(CC)CCCNC(=O)CCC(=O)Nc1ccc2nc(N3CCC(C)CC3)cc(C)c2c1	none
O=C(/C=C/c1cccs1)Nc1ccncc1	none
C=CCOc1ccc(/C=C/C(=O)OCC(=O)N(C)CC(=O)Nc2ccccc2Cl)cc1	none (no result: VIM-2 inh, SUMO HTRF inh, FID counter, IMP-1 inhibitor, NALP1 inh)
O=C(CNC(=O)c1ccccc1)NCc1nc2ccccc2[nH]1	none (no result: VIM-2 inh, SUMO HTRF inh, FID counter, IMP-1 inhibitor, NALP1 inh)
CC(C)C1=CC2=CCC3C(C)(C(=O)O)CCCC3(C)C2CC1 (stereo not drawn) (tested in a mixture with another compound)	none
N#Cc1ccc(OCC(=O)N2CCN(C(=O)c3ccco3)CC2)cc1	none (no result: VIM-2 inh, SUMO HTRF inh, FID counter, IMP-1 inhibitor, NALP1 inh)
COc1ccc(N=Cc2c(O)c3ccccc3n2C(C)=O)cc1	none
CCN(CCO)c1nc(SC)nc2c1sc1nc(-c3ccco3)c3c(c12)CCC3	IMP-1 inhibitor 12
CCCn1nc(NS(=O)(=O)c2cccc3nonc23)c2cc3ccccc3nc21	none
CCOc1cccc2cc(C(=O)NCc3ccccc3Cl)c(=O)oc12	none
Cc1ccnc(N2CCN(c3cc(C)c(C#N)c4nc5ccccc5n34)CC2)c1	none (no result: SUMO HTRF inh, NALP1 inh)
CCc1cc[n+](C2=C([O-])c3ccccc3C(=O)/C2=N\S(=O)(=O)c2cccs2)cc1	SUMO HTRF inh 59
CC1=C(C(=O)Nc2ccccc2)C(c2cccs2)NC(=O)N1 (stereo not drawn)	none
OCCN1CCN(c2ncnc3ccc(Br)cc23)CC1	NALP1 inh 32 (no result: Mot1-301 SUMO)
CCCn1c(=O)c2ccccc2n2c(SCCNCCO)nnc12	VIM-2 inh 11
NC1=NC(c2cn(-c3ccccc3)nc2-c2cccs2)n2c(nc3ccccc32)N1 (stereo not drawn)	IMP-1 inhibitor 4.9
CCOC(=O)N1CCN(C(=O)CN(C2CCCCC2)S(=O)(=O)c2ccc(F)cc2)CC1	NALP1 inh 38
O=C(CN1CCOCC1)NNc1nc(-c2ccccc2)c2cc(Br)ccc2n1	none
CCN(CC)CCCNC(=O)CCC(=O)Nc1ccc2nc(N3CCCCC3)cc(C)c2c1	Mot1-301 SUMO 889
O=C(O)CC/C(=C\c1ccc(Cl)c([N+](=O)[O-])c1)c1nc2ccccc2s1	VIM-2 inh 9.2 (no result: Mot1-301 SUMO)
C=CCOn1c(=O)c(-c2ccccc2)[n+]([O-])c2ccccc21	none
Cc1nc2ccc(C(C(F)(F)F)(C(F)(F)F)C(F)(F)F)cc2[nH]1	NALP1 inh 40.0
CC(C)C(NC(=O)c1ccc(C(C)(C)C)cc1)C(=O)NCc1ccccn1 (stereo not drawn)	none (no result: VIM-2 inh, SUMO HTRF inh, FID counter, IMP-1 inhibitor, NALP1 inh)
Cc1c(Cc2ccccc2)c(=O)oc2c(CN(C)C)c(O)c(Cl)cc12	IMP-1 inhibitor 4.7
CN(C(=O)CSc1nnnn1-c1ccc(O)cc1)C1CCCCC1	none (no result: VIM-2 inh, SUMO HTRF inh, FID counter, IMP-1 inhibitor, NALP1 inh)
Cn1nccc1C(=O)NC(=S)Nc1cc(Cl)cc(Cl)c1	Mot1-301 SUMO 334
Cc1ccc(Cl)c(OCCN2CCCC(C)C2)c1 (stereo not drawn)	Mot1-301 SUMO 538
Cc1ccc(NC(=O)Cn2c(O)c(N=NC(=O)c3cc([N+](=O)[O-])ccc3O)c3ccccc32)cc1	none
Cc1ncsc1C(=O)N1CCCC(C(=O)c2ccc3ccccc3c2)C1 (stereo not drawn)	none
Cn1cc(S(=O)(=O)N2CCCC2)cc1C(=O)Nc1cccc(C(F)(F)F)c1	Mot1-301 SUMO 333
COc1ccc(NC(=O)CSCC(=O)NC2(C)CCS(=O)(=O)C2)cc1 (stereo not drawn)	none
O=C(COCC(=O)Nc1cccc(C(F)(F)F)c1)Nc1cccc(C(F)(F)F)c1	NALP1 inh 38
Cc1ccc(S(=O)(=O)CCC(=O)OCc2nnc(-c3ccccc3)o2)cc1	none (no result: VIM-2 inh, SUMO HTRF inh, FID counter, IMP-1 inhibitor, NALP1 inh)
CCOC(=O)c1c(-c2ccccc2)c2cc(OC)ccc2n1CCCN(C)C	none
CCOC(=O)C1(Cc2ccccc2C(F)(F)F)CCN(C2CCN(C(C)C)CC2)CC1	FID counter 45
CCOC(=O)C(=NCCCN1CCOCC1)NNc1cccc(C(F)(F)F)c1	Mot1-301 SUMO 324
COCCCNc1nc2cc(OC)c(OC)cc2c2nc(-c3ccccc3)nn12	none
COCCNc1nc(SC)nc2sc3c(c12)CCN(C)C3	VIM-2 inh 9.8
N=c1sccn1CC(=O)Nc1ccccc1Oc1ccccc1	NALP1 inh 38
Cc1cc(C(=O)NNC(=O)c2cccc(N(C)C)c2)c(C)o1	none
CCCn1c(=O)c2ccccc2n2c(SCC(=O)c3ccccc3)nnc12	none
Cc1ccc2c(c1)N(CC(=O)OCC(=O)NCc1ccccc1)C(=O)CO2	none
CC(O)Cc1cn(CC(=O)N2CCN(C(=O)OC(C)(C)C)CC2)nn1 (stereo not drawn)	none
COC(=O)c1cc2c(=O)c3ccccc3oc2nc1/C=C/N(C)C	VIM-2 inh 7.7
